Reference: ChEMBL document CHEMBL4007450, “Development of 1,2,4-Oxadiazoles as Potent and Selective Inhibitors of the Human Deacetylase Sirtuin 2: Structure-Activity Relationship, X-ray Crystal Structure, and Anticancer Activity” (J Med Chem, 2017)
Active and inactive are the calls of the source. The calls are words filed in the database; no cut-off is given here.

How the values were obtained:
[1] = molecular target: T1, NAD-dependent protein deacetylase sirtuin-2 (Homo sapiens, UniProt Q8IXJ6)
T1 sequence (Q8IXJ6 whole entry): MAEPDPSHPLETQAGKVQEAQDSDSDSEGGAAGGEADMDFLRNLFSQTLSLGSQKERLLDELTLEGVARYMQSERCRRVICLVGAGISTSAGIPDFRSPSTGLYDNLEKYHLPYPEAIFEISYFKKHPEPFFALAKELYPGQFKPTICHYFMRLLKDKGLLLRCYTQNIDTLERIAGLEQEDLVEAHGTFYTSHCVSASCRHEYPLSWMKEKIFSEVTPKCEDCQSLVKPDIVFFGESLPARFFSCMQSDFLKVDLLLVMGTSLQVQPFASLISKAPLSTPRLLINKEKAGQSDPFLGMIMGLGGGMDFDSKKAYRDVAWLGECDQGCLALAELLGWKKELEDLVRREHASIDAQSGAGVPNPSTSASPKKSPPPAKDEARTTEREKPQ

[2] = molecular target: T2, NAD-dependent protein deacetylase sirtuin-2 (Homo sapiens) (UniProt Q8IXJ6); test: Inhibition of human N-terminal His6-SUMO-tagged SIRT2 catalytic domain (43 to 356 residues) deacetylase activity expressed in Escherichia coli using alpha-tubulin-acetylLys40 peptide as substrate at 100 uM after 45 mins in presence of NAD+ by pNCA/GDH-based microplate spectrophotometric analysis
T2 sequence (whole entry): T1 sequence (Q8IXJ6 whole entry)
Procedure, shortened: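 Continuous coupled assay: Sirt2 product nicotinamide is converted by pNCA/GDH, and NADPH oxidation is read at 340 nm. Compounds were tested at 10 and 100 μM. Background was taken without peptide or NAD+.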

U-937 = test: Effect on cell cycle arrest in human U937 cells at 25 uM after 48 hrs by propidium iodide staining-based FACS analysis; assay type: functional

| SMILES | IC50 [1] [µM] | inhibition [2] | Activity (U-937) |
| --- | --- | --- | --- |
| CC(=O)OCCCc1nc(-c2ccc(Cl)cc2)no1 | 21.2 |  |  |
| OCC1CCN(Cc2nc(-c3ccc(Cl)cc3)no2)CC1 |  | Active | inactive |
| Clc1ccc(-c2noc(CN3CCCC3)n2)cc1 |  | Active | inactive |
| Clc1cccc(-c2noc(CN3CCCCC3)n2)c1 |  |  | inactive |
| NC(=O)c1nc(-c2ccc(Br)cc2)no1 |  |  | inactive |
| BrCCCCc1nc(-c2ccc(Br)cc2)no1 | 2.6 |  | inactive |
| Cc1nc(-c2ccc(Cl)cc2)no1 |  |  | inactive |
| Clc1ccc(-c2noc(CN3CCCCC3)n2)cc1 |  | Active | inactive |
| Clc1cccc(-c2noc(CCCBr)n2)c1 |  |  | inactive |
| Clc1ccc(-c2noc(CCCN3CCCCC3)n2)cc1 |  | inactive | inactive |
| CN(C)Cc1nc(-c2ccc(Cl)cc2)no1 |  |  | inactive |
| Clc1ccc(-c2noc(CN3CCN(c4ccccc4)CC3)n2)cc1 |  | Active | inactive |
| c1cncc(-c2noc(CN3CCCCC3)n2)c1 |  |  | inactive |
| BrCCCc1nc(-c2cccc(Br)c2)no1 |  |  | inactive |
| CN(C)Cc1nc(-c2ccc([N+](=O)[O-])cc2)no1 |  | inactive | inactive |
| Clc1ccc(-c2noc(CNC3CCCCC3)n2)cc1 |  | Active | inactive |

| SMILES | IC50 [1] [µM] | inhibition [2] | Activity (U-937) |
| --- | --- | --- | --- |
| c1ccc(-c2noc(CN3CCCCC3)n2)cc1 |  |  | inactive |
| FC(F)(F)c1ccc(-c2noc(CCCBr)n2)cc1 | 3.9 |  | inactive |
| O=[N+]([O-])c1ccc(-c2noc(CN3CCCC3)n2)cc1 |  | inactive | inactive |
| Clc1ccc(-c2noc(CN3CCSCC3)n2)cc1 |  | Active | inactive |
| OCCCc1nc(-c2ccc(Cl)cc2)no1 | 41.2 |  |  |
| BrCCCc1nc(-c2ccccc2)no1 |  |  | inactive |
| Clc1ccc(-c2noc(CN3CCOCC3)n2)cc1 |  | Active | inactive |
| CN1CCN(Cc2nc(-c3ccc(Cl)cc3)no2)CC1 |  | Active | inactive |
| OCCN1CCN(CCCc2nc(-c3ccccc3)no2)CC1 |  | inactive | inactive |
| CCN(CC)Cc1nc(-c2ccc([N+](=O)[O-])cc2)no1 |  | inactive | inactive |
| O=[N+]([O-])c1ccc(-c2noc(CCCBr)n2)cc1 | 6.6 | Active | inactive |
| FC(F)(F)c1nc(-c2ccc(Br)cc2)no1 |  |  | inactive |
| Cc1ccc(-c2noc(CCCBr)n2)cc1 |  | Active | inactive |
| COC(=O)c1nc(-c2ccc(Br)cc2)no1 |  |  | inactive |
| Clc1ccccc1-c1noc(CN2CCCCC2)n1 |  |  | inactive |
| Clc1ccc(-c2noc(CN3CCCCCC3)n2)cc1 |  | Active | inactive |
